Experimental data gathered from unrelated publications.
Effect on: cell growth or viability

Structure (SMILES)	cell line	method	tested at	time	endpoint	value
COc1ccc2[nH]c(C(=O)Nc3nc(CC(=O)NN=Cc4cccc5ccccc45)cs3)cc2c1 (mixture of isomers)	HepG2	MTT			IC50	24.2 µM
COc1ccccc1C(=O)/C=C/c1cn(Cc2cn(-c3ccnc4cc(Cl)ccc34)nn2)c2ccccc12	HepG2	MTT	100 µM	24 h	viability	> 90%
CCSc1nc(C2CC2)cc(C(F)(F)F)n1	HEK-293T	ATP luminescence		24 h	CC50	> 60 µM
O[C@@H](CNCCN1CCN(C(c2ccccc2)c2ccccc2)CC1)c1cc(Cl)cc2c1-c1ccc(Cl)cc1C2	HepG2	MTT		72 h	CC50	27.1 µM
Clc1ccc(OC2=CC(c3ccc[nH]3)=N/C2=C\NC23CC4CC(CC(C4)C2)C3)cc1	HepG2	MTT		48 h	IC50	14.5 µM
CCCCNCC(O)c1cc(Cl)cc2c1-c1ccc(Cl)cc1C2 (racemic)	HepG2			48 h	CC50	6.4 µM
CCS(=O)(=O)c1nc(C2CC2)cc(C(F)(F)F)n1	HEK-293T	ATP luminescence		24 h	CC50	29 µM
O=C(Cc1csc(NC(=O)c2cc3ccccc3[nH]2)n1)NN=Cc1cccc2ccccc12 (mixture of isomers)	HepG2	MTT			IC50	36 µM
O[C@@H](CN1CCN(C(c2ccccc2)c2ccccc2)CC1)c1cc(Cl)cc2c1-c1ccc(Cl)cc1C2	HepG2			48 h	CC50	> 50 µM
CC[S+]([O-])c1nc(-c2ccccc2)cc(C(F)(F)F)n1 (stereo not shown)	HEK-293T	ATP luminescence		24 h	CC50	> 60 µM
